Assay outcomes from PubChem BioAssay.
MT stabilize HCS: microtubule stabilizers in HeLa cells; HeLa tubulin immunostaining HCS, 24 h; share of cells brighter than vehicle mean+2SD; % tubulin-high responders, % at 10 µM; 200,000 compounds, 0.83% hits;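 active = plate Z-score above 3 for both tubulin-high and condensed-nucleus cell shares, with cell loss under 80%, at 10 µM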;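 note: anti alpha tubulin signal scored within the nucleus-defined area of each cell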
Dynein transport: blocks dynein driven cargo transport along microtubules; 3617.4 mouse cells, GR-EGFP nuclear translocation imaging; test concentration mostly 20 µM; stimulated with dexamethasone, 1 µM; stronger effect = lower value; z-score, hits read low; 220,000 compounds, 0.47% hits;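 active = plate z-score of nuclear minus cytoplasmic receptor signal below a set negative limit, without overly bright fluorescence or cell loss, cut at about -3.5 in these data, passing the limit was not always enough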;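 note: z-score of nuclear minus cytoplasmic ring GR-EGFP intensity difference per well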
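Buffer or medium: tet-free medium with charcoal-stripped serum / Also added: dexamethasone agonist, 1.0 µM final, for 30 min / Timing: induction 48 h, compound 1 h, agonist 30 min / Measured by: high-content fluorescence imaging after fixation / Read-out: nuclear-to-cytoplasmic GR-EGFP distribution per well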
HSV replic up: HSV replication enhancement. maximum fold increase. 220,000 compounds, 0.005% hits. AID 1956. HSV replication augmentation in cells, fold increase; in the data active = maximum fold increase above about 1.5; tested in PC3 cells
b-catenin transl: modulators of beta-catenin nuclear translocation; HeLa beta-catenin nuclear translocation, immunofluorescence imaging; nuclear translocation activity, % at 5 µM; 190,000 compounds, 0.3% hits; AID 1665;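 active = nuclear translocation activity above 50% at 5 µM, with a well cell count of 50 or more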;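 note: per-cell ratio of nuclear to cytoplasmic median beta-catenin stain intensity; plate controls were DMSO negative control for no effect and GSK-3 inhibitor IX positive control for full effect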
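System: Human HeLa cells, endogenous beta-catenin | Compound dosing: 5 µM primary, 0.02–20 µM confirmation | Timing: 24 h compound exposure at 37°C, 5% CO2 | Measured by: Fluorescence imaging of beta-catenin antibody stain plus DAPI | Read-out basis: % activation of per-cell nuclear versus cytoplasmic median beta-catenin signal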
L major viab: inhibitors of Leishmania major promastigote growth; 200,000 compounds, 9% hits; inhibition, % at 10 µM; Leishmania major promastigotes, resazurin fluorescence viability; in the data active = inhibition above about 50%;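 note: promastigotes grown with compound for 44 hours at 28 °C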
Active calls of the source: *; i = inactive; . = not tested or not shown. Compounds with a hit are over-represented: about 8.9% of the library has one in this group of screens.

SMILES	MT stabilize HCS	Dynein transport	HSV replic up	b-catenin transl	L major viab
O=C(NC1CCC(O)CC1)c1cc(-c2ccco2)nc2ccccc12 (centres undefined)	2	-0.73	i	-1	-10
COc1ccc2nc(SCC(=O)N3CCCCCC3)c(C#N)cc2c1	4	0.024	i	-3	80*
Cn1c(=O)oc2cc(S(=O)(=O)N3CCCC(C(=O)N4CCn5c4nc4ccccc45)C3)ccc21 (centres undefined)	3	0.29	i	-1	40
COc1cc(/C=C(\C#N)C(=O)Nc2cccc3ncccc23)ccc1O	2	1.2	i	2	100*
CCCC(=O)N/C(N)=N/c1nc(C)c2ccccc2n1	.	-1.4	i	4	.
C=C(Cl)COC(=O)[C@H]1C2C=CC(C2)C1C(=O)O (some centres undefined)	2	0.063	i	-1	5
CCN(CC)CCC#CC(O)(c1ccccc1)c1ccccc1	5	0.16	i	-4	5
COc1cc(C(=O)Nc2ccc(S(=O)(=O)N3CCc4ccccc43)cc2)cc(OC)c1OC	2	0.71	i	1	29
CCc1ccc(C2c3[nH]c4ccccc4c3CCN2C(=O)c2cc(C)nn2C)cc1 (centres undefined)	6	2.1	i	2	60*
Cc1ccc(C#CC[N+](C)(C)CC#Cc2ccccc2)cc1	3	0.23	i	0	100*
Cc1ccc(CNc2ccc(N3C(=O)CC(C)C3=O)cc2[N+](=O)[O-])cc1 (centres undefined)	2	1.1	i	-4	-6
CC(=O)c1cn(CC(=O)Nc2c(C)cccc2C)c2ccccc12	5	0.18	i	1	2
CC1(C(=O)NCc2ccccc2)Oc2ccccc2NC1=O (centres undefined)	1	0.45	i	-2	0
CC1(C)C2CCC1(CS(=O)(=O)Nc1ccc(S(=O)(=O)N3CCCC3)cc1)C(=O)C2 (centres undefined)	2	0.0016	i	3	50*
COCC(=O)N1CCCC(C(=O)c2ccc3c4c(cccc24)CC3)C1 (centres undefined)	1	-0.6	i	1	-2
COc1ccc(C(=O)OC2CCN(C)CC2)cc1	4	0.4	i	1	12
O=C(O)c1ccc(NS(=O)(=O)c2cc(Cl)ccc2Cl)cc1	5	0.029	i	2	95*
CN(C)S(=O)(=O)c1ccc(C(=O)Nc2nc(-c3cccs3)cs2)cc1	7	-0.86	i	.	6
CC(=O)Nc1cccc(OCC(=O)Nc2ccc(F)cc2)c1	4	1.4	.	.	0
CN(C)/C=C/C(=O)c1ccc(Br)s1	3	1.2	i	2	-1
Brc1ccc(C2=Nn3c(nnc3-c3n[nH]c4c3CCC4)SC2)cc1	34*	-0.38	i	146*	59*
O=C(CSc1nnc(-c2n[nH]c3ccccc23)n1-c1ccccc1)Nc1ccccc1Cl	3	0.59	i	-3	60*
CCOC(=O)c1c(NC(=O)CCN2CCOCC2)sc(C)c1-c1ccccc1	1	-0.15	i	0	52*
COc1ccccc1N(Cc1ccccc1)S(=O)(=O)c1cccc(C(=O)O)c1	2	-0.43	i	2	-6
COc1ccc(NC(=O)CC(c2ccc(F)cc2)c2ccc(OC(C)C)cc2)cc1 (centres undefined)	1	-0.24	i	1	2
SMILES	MT stabilize HCS	Dynein transport	HSV replic up	b-catenin transl	L major viab
CCO[C@H]1OC(C(=O)Nc2ccccc2)=C[C@@H](c2csc3ccccc23)[C@@H]1CCCO	3	3.2	i	1	58*
O=C1/C(=C/c2ccncc2)SC(=S)N1C1CCS(=O)(=O)C1 (centres undefined)	2	-3	i	2	100*
CCCNC(=O)Cn1cnc2sc(C(=O)N3CCN(c4ccc(F)cc4)CC3)c(C)c2c1=O	2	-0.41	i	.	-5
O=C(NCc1cccnc1)c1ccc([N+](=O)[O-])o1	3	-0.72	i	5	94*
O=c1c2c(nc3c(-c4cccc(Br)c4)c[nH]n13)CCCC2	7	-1.1	i	-1	100*
Cc1ccc(-c2nc3ncccc3o2)cc1NC(=O)c1cccs1	1	-0.63	i	-2	95*
CCc1nc2ccc(C(=O)O)cc2nc1CC	2	0.35	i	-2	50*
O=C(Nc1nnc(-c2ccco2)o1)c1ccc2ccccc2c1	5	0.16	i	-7	69*
Cc1ccc(NC(=O)CCn2cnc3ccccc3c2=O)cc1	3	0.74	i	0	-2
COC(=O)COc1nc(C)c2c(c1C#N)CC(C)(C)OC2	2	0.41	i	3	9
COc1ccc(N2CCN(c3ncnc4c3cnn4-c3ccc(C)cc3C)CC2)cc1	3	-0.93	.	0	0
COc1ccc(NC(=O)c2c(Cl)n(C)c3ccccc23)cc1	49*	0.2	i	3	-4
ON(Cc1c(F)cccc1Cl)Cc1c(F)cccc1Cl	.	-1.3	i	0	.
O=C(CSc1nnc(CN2CCOCC2)n1-c1ccc(Cl)cc1)Nc1cc(Cl)ccc1O	2	0.71	i	1	7
CC1CN(C(=O)N[C@@H](Cc2ccccc2)C(=O)O)CC(C)O1 (some centres undefined)	5	0.29	i	-2	80*
CC(C)CCn1c(=O)[nH]c2ccccc21	.	0.088	i	-1	.
O=C(Nc1ccc(F)cc1)c1sc2cc(C(F)(F)F)cnc2c1-c1cccs1	1	0.76	i	.	56*
CCN(CC)CCn1nc2c3c(cccc3c1=O)-c1ccccc1-2	69	0.18	i	0	100*
Cc1cc(C)c(OCCOCCN(C)C)c(Br)c1	2	0.22	i	.	96*
O=C(OC(C(=O)Nc1ccc(Cl)cc1C(F)(F)F)c1ccccc1)c1c(Cl)cccc1Cl (centres undefined)	2	-0.88	i	3	9
CC1(C)CC(=O)C=C(N2CCNCC2)C1	2	0.029	i	-5	-3
CCC(C)(C)n1nnnc1C(c1ccc(C)cc1)N1CCC(C)CC1 (centres undefined)	4	-0.72	i	-1	62*
COc1ccc(-c2cn(-c3ccc(OC)cc3)c3[n+]2-c2ccccc2CC3)cc1	4	0.35	i	-1	100*
CCOc1ccc(C2Nc3ccc4ccccc4c3-c3c2c(=O)oc2ccccc32)cc1 (centres undefined)	1	0.11	i	-3	56*
CNCc1c(OCc2ccccc2F)ccc2ccccc12	3	0.69	i	3	56*
C/C(CC(=O)NC12CC3CC(CC(C3)C1)C2)=N\NC(=O)c1cnccn1	5	0.52	i	-2	10
